According to ChEMBL document CHEMBL1932986, “Synthesis and in vitro antimycobacterial activity of compounds derived from (R)- and (S)-2-amino-1-butanol - The crucial role of the configuration” (Eur J Med Chem, 2012):
Converted amounts (≈) assume the structure as drawn. The source made the active and inactive calls. The calls are words filed in the database; no cut-off is given here.

Legend:
Penicillium chrysogenum [1] = assay: Antifungal activity against Penicillium chrysogenum CECT 2802 at 2 mg/ml after 72 hrs by agar diffusion test; type: functional, organism-based
Outline: (§1)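 Agar diffusion: yeasts grown on yeast peptone dextrose agar and fungi on potato dextrose agar. Wells are filled with […] of compound solution in DMSO at various concentrations, and the clear-zone diameter is measured. Bracketed values give the lowest concentration (mg/ml) that produces a zone >11 mm. A first screen is run at 50 mg/ml.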

Saccharomyces cerevisiae [2] = assay: Antifungal activity against Saccharomyces cerevisiae ATCC 9763 at 2 mg/ml after 72 hrs by agar diffusion test; type: functional, organism-based; outline: as §1
Candida tropicalis [3] = assay: Antifungal activity against Candida tropicalis ATCC 20336 at 2 mg/ml after 72 hrs by agar diffusion test; type: functional, organism-based; outline: as §1
Escherichia coli [4] = assay: Antibacterial activity against Escherichia coli ATCC 8739 at 2 mg/ml after 24 hrs by agar diffusion test; type: functional, organism-based
Outline: (§2)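 Agar diffusion: wells in agar filled with […] DMSO solution of compound at various concentrations; diameter of clear zone around application point measured. Bacteria grown 24 h at 37 °C on nutrient agar. Compounds first screened at 50 mg/ml; those active then tested at lower concentrations. Bracketed value = lowest concentration (mg/ml) giving zone >11 mm, reported only if activity retained at ≤1.25 mg/ml.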

Micrococcus luteus [5] = assay: Antibacterial activity against Micrococcus luteus ATCC 9631 at 2 mg/ml after 24 hrs by agar diffusion test; type: functional, organism-based; outline: as §2
Micrococcus luteus [6] = assay: Antibacterial activity against Sarcina lutea ATCC 9341 at 2 mg/ml after 24 hrs by agar diffusion test; type: functional, organism-based; outline: as §2
Staphylococcus aureus [7] = assay: Antibacterial activity against Staphylococcus aureus NRRL B 313 at 2 mg/ml after 24 hrs by agar diffusion test; type: functional, organism-based
Outline: (§3)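 Agar diffusion: bacteria grown 24 h at 37 °C on nutrient agar. Wells in the agar are filled with […] of compound solution in DMSO at various concentrations. The diameter of the clear zone around the application point is measured. Bracketed values give the lowest concentration (mg/ml) that produces a zone >11 mm. A first screen is run at 50 mg/ml.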

Acinetobacter johnsonii [8] = assay: Antibacterial activity against Acinetobacter johnsonii ATCC 17909 at 2 mg/ml after 24 hrs by agar diffusion test; type: functional; outline: as §2
Bacillus cereus [9] = assay: Antibacterial activity against Bacillus cereus ATCC 11778 at 2 mg/ml after 24 hrs by agar diffusion test; type: functional, organism-based; outline: as §2
Bacillus mycoides [10] = assay: Antibacterial activity against Bacillus mycoides DSMZ 274 at 2 mg/ml after 24 hrs by agar diffusion test; type: functional, organism-based; outline: as §2
Priestia megaterium [11] = assay: Antibacterial activity against Bacillus megaterium NRRL 1353895 at 2 mg/ml after 24 hrs by agar diffusion test; type: functional, organism-based; outline: as §2
Bacillus [12] = assay: Antibacterial activity against Bacillus idosus B 241 at 2 mg/ml after 24 hrs by agar diffusion test; type: functional, organism-based; outline: as §2
Bacillus subtilis [13] = assay: Antibacterial activity against Bacillus subtilis ATCC 6633 at 2 mg/ml after 24 hrs by agar diffusion test; type: functional, organism-based; outline: as §2
Bacillus subtilis [14] = assay: Antibacterial activity against Bacillus subtilis ATCC 6633 assessed as concentration required to produce >11 mm of zone of inhibition after 24 hrs by agar diffusion test; type: functional; outline: as §2
Bacillus [15] = assay: Antibacterial activity against Bacillus idosus B 241 assessed as concentration required to produce >11 mm of zone of inhibition after 24 hrs by agar diffusion test; type: functional; outline: as §2
Priestia megaterium [16] = assay: Antibacterial activity against Bacillus megaterium NRRL 1353895 assessed as concentration required to produce >11 mm of zone of inhibition after 24 hrs by agar diffusion test; type: functional; outline: as §2
Bacillus mycoides [17] = assay: Antibacterial activity against Bacillus mycoides DSMZ 274 assessed as concentration required to produce >11 mm of zone of inhibition after 24 hrs by agar diffusion test; type: functional; outline: as §2
Bacillus cereus [18] = assay: Antibacterial activity against Bacillus cereus ATCC 11778 assessed as concentration required to produce >11 mm of zone of inhibition after 24 hrs by agar diffusion test; type: functional; outline: as §2
Acinetobacter johnsonii [19] = assay: Antibacterial activity against Acinetobacter johnsonii ATCC 17909 assessed as concentration required to produce >11 mm of zone of inhibition after 24 hrs by agar diffusion test; type: functional; outline: as §2
[20] = test system: Mycobacterium tuberculosis; assay: Antimycobacterial activity against Mycobacterium tuberculosis H37Rv after 45 days; type: functional
Outline: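 Canetti proportion method. Compound in DMSO is added to Löwenstein–Jensen egg medium before coagulation (30 min, 85 °C), tested at three levels plus a lower one where needed. Tubes are inoculated with H37Rv at 10⁵ cells/ml and incubated 45 days at 37 °C. Colony counts versus drug-free control give percentage inhibition.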

Staphylococcus aureus [21] = assay: Antibacterial activity against Staphylococcus aureus NRRL B 313 assessed as concentration required to produce >11 mm of zone of inhibition after 24 hrs by agar diffusion test; type: functional; outline: as §3
Micrococcus luteus [22] = assay: Antibacterial activity against Sarcina lutea ATCC 9341 assessed as concentration required to produce >11 mm of zone of inhibition after 24 hrs by agar diffusion test; type: functional; outline: as §2
Micrococcus luteus [23] = assay: Antibacterial activity against Micrococcus luteus ATCC 9631 assessed as concentration required to produce >11 mm of zone of inhibition after 24 hrs by agar diffusion test; type: functional; outline: as §2
Candida tropicalis [24] = assay: Antifungal activity against Candida tropicalis ATCC 20336 assessed as concentration required to produce >11 mm of zone of inhibition after 72 hrs by agar diffusion test; type: functional; outline: as §1
Saccharomyces cerevisiae [25] = assay: Antifungal activity against Saccharomyces cerevisiae ATCC 9763 assessed as concentration required to produce >11 mm of zone of inhibition after 72 hrs by agar diffusion test; type: functional; outline: as §1
Penicillium chrysogenum [26] = assay: Antifungal activity against Penicillium chrysogenum CECT 2802 assessed as concentration required to produce >11 mm of zone of inhibition after 72 hrs by agar diffusion test; type: functional; outline: as §1
Bacillus subtilis [27] = assay: Antibacterial activity against Bacillus subtilis ATCC 6633 at 50 mg/ml after 24 hrs by agar diffusion test; type: functional; details: ATCC 6633, 24 h, read-out: DIZ; outline: as §2
Bacillus [28] = assay: Antibacterial activity against Bacillus idosus B 241 at 50 mg/ml after 24 hrs by agar diffusion test; type: functional; details: B 241, 24 h, read-out: DIZ; outline: as §2
Priestia megaterium [29] = assay: Antibacterial activity against Bacillus megaterium NRRL 1353895 at 50 mg/ml after 24 hrs by agar diffusion test; type: functional; details: NRRL 1353895, 24 h, read-out: DIZ; outline: as §2
Bacillus mycoides [30] = assay: Antibacterial activity against Bacillus mycoides DSMZ 274 at 50 mg/ml after 24 hrs by agar diffusion test; type: functional; details: DSMZ 274, 24 h, read-out: DIZ; outline: as §2
Bacillus cereus [31] = assay: Antibacterial activity against Bacillus cereus ATCC 11778 at 50 mg/ml after 24 hrs by agar diffusion test; type: functional; details: ATCC 11778, 24 h, read-out: DIZ; outline: as §2
Acinetobacter johnsonii [32] = assay: Antibacterial activity against Acinetobacter johnsonii ATCC 17909 at 50 mg/ml after 24 hrs by agar diffusion test; type: functional; details: ATCC 17909, 24 h, read-out: DIZ; outline: as §2
Staphylococcus aureus [33] = assay: Antibacterial activity against Staphylococcus aureus NRRL B 313 at 50 mg/ml after 24 hrs by agar diffusion test; type: functional; details: NRRL B 313, 24 h, read-out: DIZ; outline: as §3
Micrococcus luteus [34] = assay: Antibacterial activity against Sarcina lutea ATCC 9341 at 50 mg/ml after 24 hrs by agar diffusion test; type: functional; details: ATCC 9341, 24 h, read-out: DIZ; outline: as §3
Micrococcus luteus [35] = assay: Antibacterial activity against Micrococcus luteus ATCC 9631 at 50 mg/ml after 24 hrs by agar diffusion test; type: functional; details: ATCC 9631, 24 h, read-out: DIZ; outline: as §2
Escherichia coli [36] = assay: Antibacterial activity against Escherichia coli ATCC 8739 at 50 mg/ml after 24 hrs by agar diffusion test; type: functional; details: ATCC 8739, 24 h, read-out: DIZ; outline: as §2
Candida tropicalis [37] = assay: Antifungal activity against Candida tropicalis ATCC 20336 at 50 mg/ml after 72 hrs by agar diffusion test; type: functional; details: ATCC 20336, 72 h, read-out: DIZ; outline: as §1
Saccharomyces cerevisiae [38] = assay: Antifungal activity against Saccharomyces cerevisiae ATCC 9763 at 50 mg/ml after 72 hrs by agar diffusion test; type: functional; details: ATCC 9763, 72 h, read-out: DIZ; outline: as §1
Penicillium chrysogenum [39] = assay: Antifungal activity against Penicillium chrysogenum CECT 2802 at 50 mg/ml after 72 hrs by agar diffusion test; type: functional; details: CECT 2802, 72 h, read-out: DIZ; outline: as §1

CC[C@H](CO)NCc1c2ccccc2cc2ccccc12
diameter of the inhibition zone (DIZ) (Penicillium chrysogenum [1]): inactive
diameter of the inhibition zone (DIZ) (Saccharomyces cerevisiae [2]): inactive
diameter of the inhibition zone (DIZ) (Candida tropicalis [3]): inactive
diameter of the inhibition zone (DIZ) (Escherichia coli [4]): inactive
diameter of the inhibition zone (DIZ) (Micrococcus luteus [5]): inactive
diameter of the inhibition zone (DIZ) (Micrococcus luteus [6]): inactive
diameter of the inhibition zone (DIZ) (Staphylococcus aureus [7]): inactive
diameter of the inhibition zone (DIZ) (Acinetobacter johnsonii [8]): inactive
diameter of the inhibition zone (DIZ) (Bacillus cereus [9]): inactive
diameter of the inhibition zone (DIZ) (Bacillus mycoides [10]): inactive
diameter of the inhibition zone (DIZ) (Priestia megaterium [11]): inactive
diameter of the inhibition zone (DIZ) (Bacillus [12]): inactive
diameter of the inhibition zone (DIZ) (Bacillus subtilis [13]): inactive
Activity (Bacillus subtilis [14]): 0.3 mg/mL
Activity (Bacillus [15]): 1.25 mg/mL
Activity (Priestia megaterium [16]): 0.6 mg/mL
Activity (Bacillus mycoides [17]): 0.6 mg/mL
Activity (Bacillus cereus [18]): 0.3 mg/mL
Activity (Acinetobacter johnsonii [19]): 0.6 mg/mL
MIC [20]: 17.9 µM (≈ 5 µg/mL)
Activity (Staphylococcus aureus [21]): 0.03 mg/mL
Activity (Micrococcus luteus [22]): 0.3 mg/mL
Activity (Micrococcus luteus [23]): 0.3 mg/mL
Activity (Candida tropicalis [24]): 0.0125 mg/mL
Activity (Saccharomyces cerevisiae [25]): 0.0125 mg/mL
Activity (Penicillium chrysogenum [26]): 0.06 mg/mL
zone of inhibition at 50000 µg/mL (Bacillus subtilis [27]): 18 mm
zone of inhibition at 50000 µg/mL (Bacillus [28]): 19 mm
zone of inhibition at 50000 µg/mL (Priestia megaterium [29]): 20 mm
zone of inhibition at 50000 µg/mL (Bacillus mycoides [30]): 20 mm
zone of inhibition at 50000 µg/mL (Bacillus cereus [31]): 19 mm
zone of inhibition at 50000 µg/mL (Acinetobacter johnsonii [32]): 17 mm
zone of inhibition at 50000 µg/mL (Staphylococcus aureus [33]): 19 mm
zone of inhibition at 50000 µg/mL (Micrococcus luteus [34]): 18 mm
zone of inhibition at 50000 µg/mL (Micrococcus luteus [35]): 19 mm
zone of inhibition at 50000 µg/mL (Escherichia coli [36]): 12 mm
zone of inhibition at 50000 µg/mL (Candida tropicalis [37]): 31 mm
zone of inhibition at 50000 µg/mL (Saccharomyces cerevisiae [38]): 32 mm
zone of inhibition at 50000 µg/mL (Penicillium chrysogenum [39]): 16 mm
